Assay outcomes as filed in PubChem BioAssay.
CHRM4 antagonist: antagonists of human muscarinic M4 receptor (CHRM4); CHO-hM4 cells, ACh EC80, Fluo-8 calcium fluorescence; inhibition, % at 3 µM; P08173; actives 0.73% (n = 360,000);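 active = inhibition above its plate's cutoff, the mean inhibition of sample wells plus 3 SD, cut at about 27% in these data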;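 note: 0% = acetylcholine EC80 with DMSO and 100% = DMSO without agonist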
CHRM5 agonist: agonists of human muscarinic M5 receptor (CHRM5) | CHO-K1 hM5 cells, Fluo-8 calcium fluorescence; 0% DMSO wells, 100% maximal acetylcholine response | activation, % at 3 µM | actives 0.19% (n = 360,000);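 active = activation above the run's mean over test compounds plus 3 SD, cut at about 23% in these data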;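 note: signal is peak over basal fluorescence ratio across the kinetic read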
Target sequence (P08912 whole entry, looked up): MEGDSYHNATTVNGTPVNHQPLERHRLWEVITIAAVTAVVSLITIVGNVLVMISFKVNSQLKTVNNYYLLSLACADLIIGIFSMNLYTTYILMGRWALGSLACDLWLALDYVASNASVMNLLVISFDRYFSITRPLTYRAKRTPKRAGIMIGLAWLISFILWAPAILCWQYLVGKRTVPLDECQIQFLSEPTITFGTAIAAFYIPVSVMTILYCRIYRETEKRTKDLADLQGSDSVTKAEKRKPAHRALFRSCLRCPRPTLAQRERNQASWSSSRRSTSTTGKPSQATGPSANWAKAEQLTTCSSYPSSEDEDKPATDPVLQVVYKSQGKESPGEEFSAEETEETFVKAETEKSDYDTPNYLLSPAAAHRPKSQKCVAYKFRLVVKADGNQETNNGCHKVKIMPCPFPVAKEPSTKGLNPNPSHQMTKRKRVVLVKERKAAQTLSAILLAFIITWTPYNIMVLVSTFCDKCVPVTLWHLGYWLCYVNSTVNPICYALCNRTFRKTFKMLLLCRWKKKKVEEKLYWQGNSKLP
M5 PAM: CHRM5 positive allosteric modulation; P08912; CHO-K1 hM5, Fluo-8 calcium, ACh EC20 PAM; 0% = ACh EC20, 100% = ACh EC100; activation, % at 3 µM; actives 0.3% (n = 360,000);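 active = activation above the run cutoff, the mean activation of all test compounds plus 3 SD, cut at about 18% in these data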
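system = human M5 receptor in CHO-K1 cells | reagent = EC20 acetylcholine as agonist stimulus | compound dosing = single-point, 3 µM nominal | incubation = Fluo-8 loading 80 min at 37 °C plus 30 min room temperature | detection = Fluo-8 calcium dye fluorescence, kinetic read | benchmarks = low control EC20 acetylcholine (0%), high control EC100 acetylcholine (100%)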
CHRM4 agonist: CHRM4 agonism in calcium assay. P08173. CHO-K1 hM4/Gqi5, Fluo-8 calcium fluorescence; vehicle 0%, full acetylcholine response 100%. activation, % at 3 µM. actives 0.14% (n = 360,000). AID 624127;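 active = activation above the run mean over all test wells plus 3 SD, cut at about 32% in these data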;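 note: peak over basal fluorescence ratio per well then scaled between controls; 0% = DMSO wells and 100% = acetylcholine at EC100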
CHRM4 PAM: positive allosteric modulators of human muscarinic M4 receptor; AID 624126; P08173; activation, % at 3 µM; CHO-K1 hM4/Gqi5, Fluo-8 calcium fluorescence, ACh EC20; 0% = ACh EC20, 100% = maximal ACh; actives 0.4% (n = 360,000);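 active = activation above its plate's cutoff, the mean activation of sample wells plus 3 SD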
CHRM5 antagonist: blocks acetylcholine activation of human M5 receptor; CHO-hM5 cells, Fluo-8 calcium fluorescence, ACh EC80; inhibition, % at 3 µM; actives 0.59% (n = 360,000); AID 624040;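 active = inhibition above a per-plate cutoff, the mean of that plate's test compounds plus 3 SD, cut at about 27% in these data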;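 note: 0% = acetylcholine EC80 with DMSO and 100% = DMSO without agonist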
An asterisk follows results filed as active. In the library only some 1.9% were active in any assay of this set; here they are far more common.

SMILES	CHRM4 antagonist	CHRM5 agonist	M5 PAM	CHRM4 agonist	CHRM4 PAM	CHRM5 antagonist
O=C(Nc1c(Cl)cccc1Cl)Oc1cccc2cccnc12	-4	-3	1	2	3	-4
COc1cc(OC)c(C2C(C#N)=C(N)Oc3cc(C)n(CCCN4CCOCC4)c(=O)c32)cc1OC (stereo not given)	1	-5	-1	0	-4	1
Fc1ccc(-c2nc3ccc(Cl)cn3c2Cc2cccc(F)c2)cc1	-6	-4	-7	-1	-2	5
CCc1nc2c(OCc3cc(Cl)cc(Cl)c3)cccn2c1N(C)C(=O)c1cccc(OC)c1	-17	-2	-13	4	-12	23
CCN(c1ccccc1)S(=O)(=O)c1ccc(C(=O)NC2CCN(Cc3ccccc3)CC2)cc1	46*	0	-43	25	-12	22
Cc1ccc(S(=O)(=O)N2CCCCC2)cc1NC(=O)c1ccc(=O)[nH]c1	8	1	3	0	1	-1
OC[C@@H]1CN(Cc2ccccc2)C[C@H](n2cnc3c(NCc4ccncc4)ncnc32)O1	-5	0	0	5	20*	2
O=C(COC(=O)c1cc([N+](=O)[O-])ccc1NCCO)Nc1cccc(S(=O)(=O)N2CCCC2)c1	35*	-4	-9	5	-15	15
c1ccc(COc2ccc(-c3cc4nc(NCCN5CCOCC5)ccn4n3)cc2)cc1	12	7	-12	16	-7	18
CCn1c(SCC(=O)c2cc(OC)ccc2OC)nnc1C(C)C	-12	-7	7	1	19*	-9
O=C(O)Cn1nncc1-c1ccc(C(F)(F)F)cc1	-16	0	-3	0	11	-4
Cc1ccc(NC(=O)c2cnc(N3CCN(c4ccccn4)CC3)c3ccccc23)c(Br)c1	30*	3	-15	12	-21	14
CC(=O)c1sc(NC(=O)CCS(=O)(=O)c2ccc(F)cc2)nc1C	-5	1	-6	1	-2	-1
COc1ccc(C(=O)c2coc3ccc(OC(C)=O)cc23)cc1	5	-4	-10	3	-7	29*
CCCCCCCCCC[N+](C)(C)CC/C=C1/c2ccccc2Sc2ccc(Cl)cc21	41*	-8	-19	-1	-20	60*
Cc1cc(C)c2c(N)c(C(=O)NN)sc2n1	-4	0	1	1	0	7
CC1=CC(C)(C)N(C(=O)c2ccccc2)c2ccccc21	-11	0	2	-4	7	-1
O=S(=O)(Nc1nc2ccccc2[nH]1)c1ccc(Cl)cc1	67*	-7	-17	5	-29	50*
COC(=O)c1[nH]c2ccc(C)cc2c1NC(=O)CCN1CCN(Cc2ccc3c(c2)OCO3)CC1	25	-8	-12	2	-15	33*
C1=C(c2ccc(-c3ccccc3)cc2)Nc2ncnn2C1c1ccco1 (stereo not given)	27*	53*	-34	62*	-17	16
O=[N+]([O-])c1ccccc1CN1CCN(S(=O)(=O)Cc2ccccc2)CC1	0	-2	2	2	15	5
CC1=CC(C)(C)N2C(=O)C(=Nc3ccc(O)cc3)c3cccc1c32	26	38*	6	0	23	5
CCN(CC)c1ccc(C=C2SC(=S)NC2=O)cc1	10	72*	-37	21	-12	35*
COC(=O)C1(C(=O)OC)C/C=C\CCN(S(=O)(=O)c2ccccc2[N+](=O)[O-])CC1	-2	0	-5	3	-4	4
Cc1ccc(S(=O)(=O)N2C[C@H]3C(=O)C[C@@H](c4ccc(Cl)cc4)N(S(=O)(=O)c4ccc(C)cc4)[C@H]3C[C@H]2c2ccc(Cl)cc2)cc1	-6	2	-6	1	-4	6
SMILES	CHRM4 antagonist	CHRM5 agonist	M5 PAM	CHRM4 agonist	CHRM4 PAM	CHRM5 antagonist
CSc1nc(N)nc2c1ncn2CC(=O)N1CCN(Cc2c(C)cc(C)cc2C)CC1	7	3	-15	13	-7	32*
O=C1CC(N(O)c2ccccc2)C(=O)N1c1cc(Cl)cc(Cl)c1 (stereo not given)	4	30*	-3	1	4	-10
Cc1ccc(Nc2ncnc(N)n2)cc1	-7	-1	-4	0	-4	12
CC(=O)Nc1ccc(-c2ccnc3c2CC(C(=O)NCC2CCOCC2)O3)cc1 (stereo not given)	-1	0	0	1	3	4
O=C1NCCc2c1[nH]c1c(Cl)ccc(Cl)c21	-5	-8	21*	2	13	-7
CCc1ccc([C@H]2[C@@H]3C(=O)C[C@@H]4C(=O)N(C5CCCCC5)C(=O)[C@@H]4[C@@H]3CN2S(=O)(=O)c2ccc(C)cc2)cc1	-10	-1	0	1	4	-4
